# Experimental data from ChEMBL document CHEMBL1140082, “Design, synthesis, and biological evaluation of potent c-Met inhibitors” (J Med Chem, 2008).
# Key:
# [1] = Inhibition of IGFR
# [2] = biological target: Vascular endothelial growth factor receptor 2 (Homo sapiens, UniProt P35968); assay: Inhibition of phosphorylated KDR by HTRF assay
# In short: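 HTRF assay against KDR kinase with 10-point serial dilution. ATP at two-thirds of the experimentally determined Km (Eadie-Hofstee and Lineweaver-Burke). Ki derived from the IC50.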
# [3] = biological target: Fibroblast growth factor receptor 2 (Homo sapiens, UniProt P21802); assay: Inhibition of FGFRK2
# [4] = biological target: Ribosomal protein S6 kinase alpha-5 (Homo sapiens, UniProt O75582); assay: Inhibition of MSK1
# [5] = biological target: Macrophage colony-stimulating factor 1 receptor (Homo sapiens, UniProt P07333); assay: Inhibition of cFMS kinase
# [6] = Half life in iv dosed rat; assay type: ADME, organism-based; conditions: in vivo
# [7] = biological target: Cyclin-dependent kinase 5 (Homo sapiens, UniProt Q00535); assay: Inhibition of CDK5
# [8] = biological target: Tyrosine-protein kinase ZAP-70 (Homo sapiens, UniProt P43403); assay: Inhibition of ZAP70
# [9] = biological target: Tyrosine-protein kinase Lck (Homo sapiens, UniProt P06239); assay: Inhibition of LCK
# [10] = Bioavailability in iv dosed rat; assay type: ADME, organism-based; conditions: in vivo
# [11] = biological target: T1, Tyrosine-protein kinase JAK3 (Homo sapiens, UniProt P52333); assay: Inhibition of JAK3
# T1 sequence (P52333 whole entry): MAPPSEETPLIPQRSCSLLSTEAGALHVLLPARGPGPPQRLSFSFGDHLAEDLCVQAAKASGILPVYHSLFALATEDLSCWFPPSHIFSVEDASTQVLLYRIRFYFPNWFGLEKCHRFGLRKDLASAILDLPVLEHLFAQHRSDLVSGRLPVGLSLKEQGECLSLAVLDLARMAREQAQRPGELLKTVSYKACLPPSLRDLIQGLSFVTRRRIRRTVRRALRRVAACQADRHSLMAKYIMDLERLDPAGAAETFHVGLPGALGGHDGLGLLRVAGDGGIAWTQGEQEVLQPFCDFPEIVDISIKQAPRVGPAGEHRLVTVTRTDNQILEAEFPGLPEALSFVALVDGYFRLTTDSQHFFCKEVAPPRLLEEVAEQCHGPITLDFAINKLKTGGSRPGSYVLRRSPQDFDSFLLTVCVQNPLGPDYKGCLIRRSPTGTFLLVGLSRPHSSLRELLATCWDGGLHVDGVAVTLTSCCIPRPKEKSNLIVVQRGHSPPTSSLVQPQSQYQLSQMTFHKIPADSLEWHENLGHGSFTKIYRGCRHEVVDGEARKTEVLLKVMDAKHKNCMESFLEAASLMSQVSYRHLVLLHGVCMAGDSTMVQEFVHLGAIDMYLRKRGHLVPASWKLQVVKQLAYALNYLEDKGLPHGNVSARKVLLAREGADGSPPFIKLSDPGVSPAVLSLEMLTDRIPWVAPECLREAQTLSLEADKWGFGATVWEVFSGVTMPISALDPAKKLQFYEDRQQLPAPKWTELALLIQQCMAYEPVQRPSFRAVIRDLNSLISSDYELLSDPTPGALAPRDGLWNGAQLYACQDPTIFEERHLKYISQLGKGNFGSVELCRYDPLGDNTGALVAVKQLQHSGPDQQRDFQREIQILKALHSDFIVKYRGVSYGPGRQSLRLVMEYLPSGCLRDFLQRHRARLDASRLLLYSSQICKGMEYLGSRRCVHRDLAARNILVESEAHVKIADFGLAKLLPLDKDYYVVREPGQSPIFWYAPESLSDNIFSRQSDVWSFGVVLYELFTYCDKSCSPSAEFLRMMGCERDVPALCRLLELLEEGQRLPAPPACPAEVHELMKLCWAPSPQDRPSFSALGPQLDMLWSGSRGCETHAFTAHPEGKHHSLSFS
# [12] = biological target: cAMP-dependent protein kinase catalytic subunit alpha (Homo sapiens, UniProt P17612); assay: Inhibition of PKAalpha
# Aurora kinase A = biological target: T2, Aurora kinase A (Homo sapiens, UniProt O14965); assay: Inhibition of Aurora2
# T2 sequence (O14965 whole entry): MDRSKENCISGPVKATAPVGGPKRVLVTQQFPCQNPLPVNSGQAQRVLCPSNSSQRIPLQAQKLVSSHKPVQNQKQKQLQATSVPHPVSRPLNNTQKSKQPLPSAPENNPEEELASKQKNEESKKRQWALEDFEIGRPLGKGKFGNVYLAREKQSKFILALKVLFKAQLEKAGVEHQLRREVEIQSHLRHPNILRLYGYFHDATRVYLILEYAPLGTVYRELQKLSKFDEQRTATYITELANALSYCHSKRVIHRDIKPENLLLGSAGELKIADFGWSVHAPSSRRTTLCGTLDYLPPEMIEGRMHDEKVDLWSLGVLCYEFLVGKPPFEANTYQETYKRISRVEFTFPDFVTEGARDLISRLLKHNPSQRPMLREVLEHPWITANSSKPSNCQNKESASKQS
# Mus musculus = assay: Inhibition of human recombinant HGF-induced cMet phosphorylation in po or ip dosed BALB/c mouse liver after 2 hrs
# [13] = Clearance in iv dosed rat; assay type: ADME, organism-based; conditions: in vivo
# [14] = biological target: Mitogen-activated protein kinase 3 (Homo sapiens, UniProt P27361); assay: Inhibition of ERK1
# [15] = biological target: Tyrosine-protein kinase BTK (Homo sapiens, UniProt Q06187); assay: Inhibition of BTK
# [16] = Inhibition of FGFRK
# [17] = biological target: Mitogen-activated protein kinase 9 (Homo sapiens, UniProt P45984); assay: Inhibition of JNK2
# [18] = biological target: Vascular endothelial growth factor receptor 3 (Homo sapiens, UniProt P35916); assay: Inhibition of Flt4 kinase
# Angiopoietin-1 receptor = Angiopoietin-1 receptor (Homo sapiens, UniProt Q02763); assay: Inhibition of Tie2 kinase
# [19] = biological target: RAC-alpha serine/threonine-protein kinase (Homo sapiens, UniProt P31749); assay: Inhibition of PKBalpha
# [20] = biological target: Hepatocyte growth factor receptor (Homo sapiens, UniProt P08581); assay: Inhibition of cMet by HTRF assay
# [21] = biological target: Serine/threonine-protein kinase pim-2 (Homo sapiens, UniProt Q9P1W9); assay: Inhibition of PIM2 kinase
# [22] = Volume of distribution in iv dosed rat; assay type: ADME, organism-based; conditions: in vivo
# [23] = biological target: Tyrosine-protein kinase JAK2 (Homo sapiens, UniProt O60674); assay: Inhibition of JAK2
# [24] = biological target: Serine/threonine-protein kinase pim-1 (Homo sapiens, UniProt P11309); assay: Inhibition of PIM1 kinase
# [25] = biological target: Macrophage-stimulating protein receptor (Homo sapiens, UniProt Q04912); assay: Inhibition of phosphorylated RON
# [26] = Inhibition of P38 kinase
# [27] = biological target: Ribosomal protein S6 kinase beta-1 (Homo sapiens, UniProt P23443); assay: Inhibition of P70S6
# [28] = biological target: Vascular endothelial growth factor receptor 1 (Homo sapiens, UniProt P17948); assay: Inhibition of Flt1 kinase
# [29] = Selectivity of cMet over RON
# [30] = Selectivity of cMet over KDR
# [31] = Selectivity of cMet over PIM2
# [32] = Selectivity of cMet over Aurora2
# [33] = Selectivity of cMet over CDK5
# [34] = Selectivity of cMet over Tie2 kinase
# [35] = Selectivity of cMet over ERK1
# [36] = Selectivity of cMet over P38
# [37] = Selectivity of cMet over ZAP70
# [38] = Selectivity of cMet over PKAalpha
# [39] = Selectivity of cMet over Flt2
# [40] = Selectivity of cMet over MSK1
# [41] = Selectivity of cMet over LCK
# [42] = Selectivity of cMet over BTK
# [43] = Selectivity of cMet over P70S6
# [44] = Selectivity of cMet over JAK3
# [45] = Selectivity of cMet over cFMS kinase
# [46] = Selectivity of cMet over JNK2
# [47] = Selectivity of cMet over PIM1
# [48] = Selectivity of cMet over Flt1
# [49] = Selectivity of cMet over FGFRK2
# [50] = Selectivity of cMet over JAK2
# [51] = Selectivity of cMet over EGFR
# [52] = biological target: Hepatocyte growth factor receptor c-Met (Mus musculus) (UniProt P16056); assay: Inhibition of human recombinant HGF-mediated cMet phosphorylation in mouse CT26 cells
# [53] = Selectivity of cMet over FGFRK
# [54] = Selectivity of cMet over PKBalpha
# A-431 = assay: Cytotoxicity against human A431 cells; assay type: functional, cell-based
smiles,measurement,setting,value
COc1cc2nccc(Oc3ccc(-c4cnc(Cc5ccccc5)n(C)c4=O)cc3F)c2cc1OC,Ki,[1],1030 nM
same,Ki,[2],> 1300 nM
COc1cc2c(Oc3ccc(-c4cnc(Cc5ccccc5)n(C)c4=O)cc3F)ccnc2cc1OCCCN1CCOCC1,IC50,[3],> 1000 nM
same,IC50,[4],> 100000 nM
same,IC50,[5],37 nM
same,Ki,[1],1450 nM
same,half-life,[6],2.4 h
same,IC50,[7],> 100000 nM
same,IC50,[8],> 5400 nM
same,IC50,[9],8 nM
same,bioavailability,[10],100%
same,IC50,[11],> 8300 nM
same,IC50,[12],> 100000 nM
same,IC50,Aurora kinase A,116 nM
same,ED90,Mus musculus,100 mg/kg
same,clearance,[13],9.33 mL/min/kg
same,IC50,[14],> 100000 nM
same,IC50,[15],19 nM
same,IC50,[16],> 1000 nM
same,IC50,[17],> 100000 nM
same,Ki,[2],422 nM
same,IC50,[18],120 nM
same,IC50,Angiopoietin-1 receptor,285 nM
same,IC50,[19],> 100000 nM
same,Ki,[20],8.9 nM
same,IC50,[21],> 25000 nM
same,Vd,[22],3.4 L/kg
same,IC50,[23],> 25000 nM
same,IC50,[24],> 30000 nM
same,Ki,[25],195 nM
same,IC50,[26],> 25000 nM
same,IC50,[27],10000 nM
same,IC50,[28],> 1000 nM
COc1cc2nccc(Oc3ccc(-c4cnc(Nc5cccc(F)c5)n(C)c4=O)cc3F)c2cc1OC,Ki,[20],38 nM
COc1cc2nccc(Oc3ccc4cc(NC(=O)Cc5ccccc5)ccc4c3)c2cc1OC,Selectivity ratio,[29],3
same,Selectivity ratio,[30],9
same,Ki,[20],89 nM
COc1cc2c(Oc3ccc(-c4cnc(Nc5ccc(F)cc5)n(C)c4=O)nc3)ccnc2cc1OCCCN1CCOCC1,Selectivity ratio,[31],> 100
same,IC50,[4],52000 nM
same,Selectivity ratio,[32],> 100
same,Ki,[1],51 nM
same,half-life,[6],2.4 h
same,IC50,[7],> 100000 nM
same,IC50,[9],33 nM
same,bioavailability,[10],48%
same,Selectivity ratio,[33],> 100
same,IC50,[11],> 25000 nM
same,IC50,[12],> 25000 nM
same,Selectivity ratio,[34],> 100
same,Selectivity ratio,[35],> 100
same,Selectivity ratio,[36],> 100
same,Selectivity ratio,[37],> 100
same,IC50,Aurora kinase A,426 nM
same,Selectivity ratio,[38],> 100
same,ED90,Mus musculus,30 mg/kg
same,Selectivity ratio,[39],> 100
same,clearance,[13],9.33 mL/min/kg
same,Selectivity ratio,[40],> 100
same,IC50,[14],> 100000 nM
same,Selectivity ratio,[41],< 10
same,Selectivity ratio,[42],< 10
same,IC50,[15],126 nM
same,IC50,[16],1300 nM
same,Selectivity ratio,[43],> 100
same,IC50,[17],4700 nM
same,Selectivity ratio,[44],> 100
same,Selectivity ratio,[45],< 10
same,Selectivity ratio,[46],> 100
same,Ki,[2],83 nM
same,Selectivity ratio,[47],> 100
same,Selectivity ratio,[48],> 100
same,IC50,Angiopoietin-1 receptor,221 nM
same,Selectivity ratio,[49],> 100
same,IC50,[19],> 100000 nM
same,Selectivity ratio,[50],> 100
same,Selectivity ratio,[51],> 100
same,Ki,[20],3.4 nM
same,IC50,[21],> 25000 nM
same,Vd,[22],3.4 L/kg
same,IC50,[24],7800 nM
same,Ki,[25],1.3 nM
same,IC50,[52],59 nM
same,IC50,[26],> 100000 nM
same,IC50,[27],65000 nM
same,Selectivity ratio,[53],> 100
same,Selectivity ratio,[54],> 100
COc1cc2nccc(Oc3ccc(NC(=S)NC(=O)Cc4ccccc4)cc3F)c2cc1OC,IC50,A-431,8.7 nM
